According to ChEMBL document CHEMBL1154588, “Evaluation of triazolamers as active site inhibitors of HIV-1 protease” (Bioorg Med Chem Lett, 2009):
pIC50, pKi: −log10 of the molar value.

Molecular target: Protease (Human immunodeficiency virus 1, UniProt Q9YQ12)
Experiment: Inhibition of HIV1 protease by FRET-based assay
Outline: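 HIV-1 protease activity was read out by a FRET-based protease assay, following a previously described method. Triazolamer solutions were made up in 10% DMSO in aqueous buffer for the assay.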

Chain of Protease (Q9YQ12 whole entry): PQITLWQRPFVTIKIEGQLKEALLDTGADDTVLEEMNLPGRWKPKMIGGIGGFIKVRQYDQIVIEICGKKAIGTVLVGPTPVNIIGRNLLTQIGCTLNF

| Structure (SMILES) | pIC50 | pKi |
| --- | --- | --- |
| CC(C)[C@@H](c1cn([C@@H](Cc2ccccc2)c2cn([C@@H](Cc3ccccc3)c3cn([C@H](c4cn([C@H](C)c5ccccc5)nn4)C(C)C)nn3)nn2)nn1)n1cc(CCc2ccccc2)nn1 | 4.00 |  |
| C[C@H](c1ccccc1)n1cc([C@H](Cc2ccccc2)n2cc([C@H](Cc3ccccc3)n3cc([C@@H](N)Cc4ccccc4)nn3)nn2)nn1 | 4.11 |  |
| C[C@H](c1ccccc1)n1cc([C@H](Cc2ccccc2)n2cc([C@H](Cc3ccccc3)n3cc([C@H](Cc4ccccc4)n4cc([C@@H](N)Cc5ccccc5)nn4)nn3)nn2)nn1 | 4.54 | 4.60 |
| CNC(=O)[C@H](Cc1ccccc1)n1cc([C@H](Cc2ccccc2)n2cc([C@H](Cc3ccccc3)n3cc([C@H](Cc4ccccc4)n4cc([C@@H](N)Cc5ccccc5)nn4)nn3)nn2)nn1 | 4.14 |  |
| CC(C)[C@H](N)c1cn([C@H](c2cn([C@@H](Cc3ccccc3)c3cn([C@H](c4cn([C@H](C)c5ccccc5)nn4)C(C)C)nn3)nn2)C(C)C)nn1 | 3.88 |  |
| NCCNC(=O)[C@H](Cc1ccccc1)n1cc([C@H](Cc2ccccc2)n2cc([C@H](Cc3ccccc3)n3cc([C@H](Cc4ccccc4)n4cc([C@@H](N)Cc5ccccc5)nn4)nn3)nn2)nn1 | 4.60 | 4.60 |

Second part, the compound after the results:

| pIC50 | pKi | Structure (SMILES) |
| --- | --- | --- |
| 3.89 |  | CC(C)[C@H](N)c1cn([C@@H](Cc2ccccc2)c2cn([C@@H](Cc3ccccc3)c3cn([C@H](C)c4ccccc4)nn3)nn2)nn1 |
| < 3.30 | 3.30 | CNC(=O)[C@H](C(C)C)n1cc([C@H](Cc2ccccc2)n2cc([C@H](Cc3ccccc3)n3cc([C@@H](N)C(C)C)nn3)nn2)nn1 |
| 4.22 |  | CC(C)[C@H](N)c1cn([C@@H](Cc2ccccc2)c2cn([C@@H](Cc3ccccc3)c3cn([C@H](c4cn([C@H](C)c5ccccc5)nn4)C(C)C)nn3)nn2)nn1 |
| < 3.30 | 3.30 | CNC(=O)[C@H](C(C)C)n1cc([C@H](Cc2ccccc2)n2cc([C@H](Cc3ccccc3)n3cc([C@H](C)N)nn3)nn2)nn1 |
